Measurements taken from ChEMBL document CHEMBL1821703, “Anthraquinone derivatives induce G2/M cell cycle arrest and apoptosis in NTUB1 cells” (Bioorg Med Chem, 2011).
Active and inactive are the calls of the source. The calls are words filed in the database; no cut-off is given here.

Assays:
PC-3 [1] = test: Cytotoxicity against human PC3 cells after 72 hrs by MTT assay; type: functional; conditions: PC-3, 72 h, read-out: ED50 (the source's name)
Method in brief: (§1)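 Cells seeded at 1000/well (NTUB1, PC3) or 5000/well (SV-HUC1), incubated overnight at 37 °C, then exposed to graded concentrations for 72 h. Compounds were made up in DMSO and diluted in medium to 0.1% DMSO. MTT (2 mg/mL in PBS) added for 3 h, formazan dissolved in DMSO, absorbance read at 540 nm. Viability expressed as % of control; IC50 by median-effect analysis.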

[2] = Cytotoxicity against human NTUB1 cells at >30 uM after 72 hrs by MTT assay; type: functional; method in brief: as §1
[3] = Cytotoxicity against human NTUB1 cells after 72 hrs by MTT assay; type: functional; conditions: NTUB1, 72 h, read-out: ED50 (the source's name); method in brief: as §1
PC-3 [4] = test: Cytotoxicity against human PC3 cells at >50 uM after 72 hrs by MTT assay; type: functional; method in brief: as §1
[5] = Cytotoxicity against human NTUB1 cells at >50 uM after 72 hrs by MTT assay; type: functional; method in brief: as §1
NTUB1 [6] = test: Induction of ROS production in human NTUB1 cells using H2DCFDA staining at 1 mM after 24 hrs by flow cytometry analysis; type: functional, cell-based
Method in brief: (§2)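 NTUB1 cells treated 24 h with compounds, 20 µM cisplatin or 1 mM NAC. 10 µM H₂DCFDA added 30 min before harvest. Cells trypsinized, washed with PBS, and DCF green fluorescence read at once by FACScan flow cytometry through a 525-nm band-pass filter. Increase expressed with control set at 0%; three independent experiments.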

[7] = Cytotoxicity against human NTUB1 cells assessed as cell viability at 1 mM after 72 hrs by MTT assay relative to control; type: functional; conditions: NTUB1, 72 h, read-out: Activity
Method in brief: (§3)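 NTUB1 cells seeded at 1000/well, incubated overnight, then exposed 72 h to 1 mM NAC alone or to compound with NAC. MTT added for 3 h, formazan dissolved in DMSO, absorbance read at 540 nm. Viability expressed relative to untreated control; mean ± SD (n = 3) from one experiment in triplicate.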

NTUB1 [8] = test: Induction of ROS production in human NTUB1 cells using H2DCFDA staining at 20 uM after 24 hrs by flow cytometry analysis in presence of 1 mM of NAC; type: functional, cell-based
NTUB1 [9] = test: Induction of morphological changes in human NTUB1 cells assessed as increase of tetraploid DNA level using DAPI staining at 20 uM after 24 hrs by immunofluorescence microscopic analysis; type: functional, cell-based
Method in brief: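 3 × 10⁵ NTUB1 cells per 6-cm dish treated 24 h. Fixed in 2% formaldehyde/PBS for 20 min, then cold methanol (−20 °C) for 3 min. Stained with DAPI 1 h at room temperature in the dark and examined by fluorescence microscopy.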

NTUB1 [10] = test: Induction of up-regulation cyclin B1 expression in human NTUB1 cells at 20 uM after 24 hrs by Western blot analysis; type: functional, cell-based
Method in brief: (§4)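 NTUB1 cells exposed 24 h, trypsinized, and resuspended in PBS. Lysed by boiling twice for 10 min in 2× sample buffer, separated by SDS–PAGE, and semi-dry blotted to nitrocellulose. Membranes blocked in 5% skimmed milk in TBST, probed with primary antibodies overnight at 4 °C, then secondary antibody 1 h at room temperature. ECL chemiluminescence detection; GAPDH as internal control.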

NTUB1 [11] = test: Induction of up-regulation p21 expression in human NTUB1 cells at 20 uM after 24 hrs by Western blot analysis; type: functional, cell-based; method in brief: as §4
NTUB1 [12] = test: Induction of down-regulation cyclin B1 expression in human NTUB1 cells at 10 uM after 24 hrs by Western blot analysis; type: functional, cell-based; method in brief: as §4
NTUB1 [13] = test: Induction of up-regulation p21 expression in human NTUB1 cells at 10 uM after 24 hrs by Western blot analysis; type: functional, cell-based; method in brief: as §4
NTUB1 [14] = test: Increase of p53 protein expression in human NTUB1 cells at 10 to 20 uM after 24 hrs by Western blot analysis; type: functional, cell-based; method in brief: as §4
[15] = Decrease of Bax protein expression in human NTUB1 cells at 10 to 20 uM after 24 hrs by Western blot analysis; type: functional, cell-based; method in brief: as §4
[16] = Cytotoxicity against human SV-HUC1 cells at 3 to 10 uM after 72 hrs by MTT assay; type: cell-based; conditions: sv-huc1, 72 h; method in brief: as §1
NTUB1 [17] = test: Induction of ROS production in human NTUB1 cells using H2DCFDA staining after 24 hrs by flow cytometry analysis; type: functional, cell-based; method in brief: as §2
[18] = Cell cycle arrest in human NTUB1 cells assessed as accumulation at sub-G1 phase at 10 uM after 24 hrs using propidium iodide staining by flow cytometry analysis (reference value: 1.96%); type: functional, cell-based
Method in brief: (§5)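 3 × 10⁵ NTUB1 cells per 6-cm dish, treated 24 h (medium-only control). Cells then stained with 50 µg/mL propidium iodide plus 50 µg/mL RNase A in PBS, 30 min at room temperature. DNA content read by FACScan flow cytometry; sub-G1 content taken as apoptosis. Values are mean ± SD of four independent experiments.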

[19] = Cell cycle arrest in human NTUB1 cells assessed as accumulation at G1 phase at 10 uM after 24 hrs using propidium iodide staining by flow cytometry analysis (reference value: 56.06%); type: functional, cell-based; method in brief: as §5
[20] = Cell cycle arrest in human NTUB1 cells assessed as accumulation at S phase at 10 uM after 24 hrs using propidium iodide staining by flow cytometry analysis (reference value: 22.61%); type: functional, cell-based; method in brief: as §5
[21] = Cell cycle arrest in human NTUB1 cells assessed as accumulation at G2/M phase at 10 uM after 24 hrs using propidium iodide staining by flow cytometry analysis (reference value: 18.61%); type: functional, cell-based; method in brief: as §5
[22] = Cell cycle arrest in human NTUB1 cells assessed as accumulation at sub-G1 phase at 20 uM after 24 hrs using propidium iodide staining by flow cytometry analysis (reference value: 1.96%); type: functional, cell-based; method in brief: as §5
[23] = Cell cycle arrest in human NTUB1 cells assessed as accumulation at G1 phase at 20 uM after 24 hrs using propidium iodide staining by flow cytometry analysis (reference value: 56.06%); type: functional, cell-based; method in brief: as §5
[24] = Cell cycle arrest in human NTUB1 cells assessed as accumulation at S phase at 20 uM after 24 hrs using propidium iodide staining by flow cytometry analysis (reference value: 22.61%); type: functional, cell-based; method in brief: as §5
[25] = Cell cycle arrest in human NTUB1 cells assessed as accumulation at G2/M phase at 20 uM after 24 hrs using propidium iodide staining by flow cytometry analysis (reference value: 18.61%); type: functional, cell-based; method in brief: as §5
[26] = Cytotoxicity against human NTUB1 cells assessed as cell viability at 10 uM after 72 hrs by MTT assay relative to control; type: functional; conditions: NTUB1, 72 h, read-out: Activity; method in brief: as §1
[27] = Cytotoxicity against human NTUB1 cells assessed as cell viability at 20 uM after 72 hrs by MTT assay relative to control; type: functional; conditions: NTUB1, 72 h, read-out: Activity; method in brief: as §1
[28] = Cytotoxicity against human NTUB1 cells assessed as cell viability at 10 uM after 72 hrs by MTT assay relative to control in presence of 1 mM of NAC; type: functional; method in brief: as §3
[29] = Cytotoxicity against human NTUB1 cells assessed as cell viability at 20 uM after 72 hrs by MTT assay relative to control in presence of 1 mM of NAC; type: functional; method in brief: as §3
PC-3 [30] = test: Cytotoxicity against human PC3 cells at >30 uM after 72 hrs by MTT assay; type: functional; method in brief: as §1

For CN1CCN(CCCOc2cc(O)c3c(c2)C(=O)c2ccccc2C3=O)CC1, the EC50 (PC-3 [1]) was over 50 µM, the “inhibition (INH)” value [2] was 15.54% and the EC50 [3] was over 30 µM. For the same compound, the “inhibition (INH)” value (PC-3 [4]) was 44.36%.

For O=C1c2ccccc2C(=O)c2c(O)cc(OCCCN3CCN(CCO)CC3)cc21, the EC50 (PC-3 [1]) was over 50 µM, the EC50 [3] was over 50 µM and the “inhibition (INH)” value [5] was 18.75%. For the same compound, the “inhibition (INH)” value (PC-3 [4]) was 18.54%.

With CCCNCCCOc1cc(O)c2c(c1)C(=O)c1ccccc1C2=O the EC50 (PC-3 [1]) was 14 µM and the EC50 [3] was 18.9 µM.

With CN(CCO)CCCOc1cc(O)c2c(c1)C(=O)c1ccccc1C2=O the EC50 (PC-3 [1]) was 8.89 µM and the EC50 [3] was 12.3 µM.

For O=C1c2ccccc2C(=O)c2c(O)cc(OCCCNC3CCCCC3)cc21, the EC50 (PC-3 [1]) was 9.12 µM and the EC50 [3] was 8.37 µM.

CC(O)CNCCCOc1cc(O)c2c(c1)C(=O)c1ccccc1C2=O (configuration not stated) gave an EC50 (PC-3 [1]) of 9.07 µM and an EC50 [3] of 12 µM.

Work on O=C1c2ccccc2C(=O)c2c(O)cc(OCCCN3CCCCC3)cc21 yielded an EC50 (PC-3 [1]) of 28.5 µM and an EC50 [3] of 32.6 µM.

For CC(=O)N[C@@H](CS)C(=O)O [ACETYLCYSTEINE], the Activity (NTUB1 [6]) was “inactive” and the viability at 1000 µM [7] was 96.3%.

For O=C1c2ccccc2C(=O)c2c(O)cc(OCCCN3CCCC3)cc21, the Activity (NTUB1 [8]) was “inactive”, the Activity (NTUB1 [9]) was “Active” and the Activity (NTUB1 [10]) was “Active”. For the same compound, the Activity (NTUB1 [11]) was “Active”, the Activity (NTUB1 [12]) was “Active” and the Activity (NTUB1 [13]) was “Active”. For the same compound, the Activity (NTUB1 [14]) was “Active”, the Activity [15] was “Active” and the Activity [16] was “Non-toxic”. The EC50 (PC-3 [1]) was 7.64 µM, the EC50 [3] was 9.72 µM and the Activity (NTUB1 [17]) was “Active”. It also gave an Activity [18] of 2.47%, an Activity [19] of 51.4% and an Activity [20] of 25.3%. The Activity [21] was 19.2%, the Activity [22] was 4.69% and the Activity [23] was 36.6%. For the same compound, the Activity [24] was 21.9%, the Activity [25] was 29.6% and the viability at 10 µM [26] was 57%. For the same compound, the viability at 20 µM [27] was 13.1%, the Activity [28] was 57.4% and the Activity [29] was 17.1%.

Work on CCNCCCOc1ccc2c(c1)C(=O)c1ccccc1C2=O yielded an EC50 (PC-3 [1]) of 22.9 µM and an EC50 [3] of 24.4 µM.

For CCOC(=O)N1CCN(CCCOc2cc(O)c3c(c2)C(=O)c2ccccc2C3=O)CC1, the “inhibition (INH)” value (PC-3 [30]) was 12.44%, the EC50 (PC-3 [1]) was over 30 µM and the EC50 [3] was 50.9 µM. For the same compound, the Activity (NTUB1 [17]) was “Active”.

With O=C1c2ccccc2C(=O)c2c(O)cc(OCCCN3CCOCC3)cc21 the EC50 (PC-3 [1]) was 17.7 µM, the EC50 [3] was 20.4 µM and the Activity (NTUB1 [17]) was “Active”.

With CCNCCCOc1cc(O)c2c(c1)C(=O)c1ccccc1C2=O the EC50 (PC-3 [1]) was over 50 µM, the EC50 [3] was over 50 µM and the “inhibition (INH)” value [5] was 23.2%. The “inhibition (INH)” value (PC-3 [4]) was 19.2%.
